Data on two molecules can be found in ChEMBL document CHEMBL1124929, “Indolo[2,1-a]isoquinolines. Syntheses, steroid hormone receptor binding affinities, and cytostatic activity” (1990).

The target in test [1] is T1, Androgen Receptor (Bos taurus) (UniProt Q5EM59).
T1 sequence (whole entry): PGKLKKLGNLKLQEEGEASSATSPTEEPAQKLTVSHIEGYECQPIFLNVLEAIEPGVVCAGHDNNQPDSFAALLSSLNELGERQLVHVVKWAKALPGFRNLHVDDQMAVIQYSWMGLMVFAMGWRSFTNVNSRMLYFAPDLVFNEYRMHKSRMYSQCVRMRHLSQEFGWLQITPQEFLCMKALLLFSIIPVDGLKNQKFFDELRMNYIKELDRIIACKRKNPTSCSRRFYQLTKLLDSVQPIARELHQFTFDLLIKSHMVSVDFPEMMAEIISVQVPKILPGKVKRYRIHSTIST
Description: Relative binding affinities (RBA) for Androgen receptor (AR). The gist of the method: (§1)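 Receptor source was calf uterine cytosol (105000g supernatant, 3 mg/mL protein in assay). Buffers were Tris/EDTA pH 7.4, with NaN₃ for ER, molybdate/glycerol for AR, and sucrose for PR. Tracers were 1 nM [³H]estradiol, [³H]mibolerone or [³H]Org 2058. Incubation was at 0–4 °C for 16 h (ER) or 2 h (AR, PR), with 4–6 competitor concentrations. Nonspecific binding used 2 µM of the unlabeled hormone. Separation was by dextran-coated charcoal. RBA is the ratio of IC50 values for hormone and compound ×100, mean of two triplicate experiments.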

Test [2] addresses Estrogen receptor (Bos taurus) (UniProt Q9XSB5+P49884). The test is described as follows: Relative binding affinity(RBA) for 50% displacement of [3H]-estradiol from Estrogen receptor compared to 17-beta-estradiol. Type of test: protein assay. A digest of the protocol: as §1
In general terms: Displacement assays read how much labelled ligand stays bound in the presence of the test substance.

A further test is filed under the species Bos taurus. The test is described as follows: Relative binding affinity(RBA) as ratio of progesterone and compound required to displace [3H]-org 2058 binding to Progesterone receptor by 50%. A digest of the protocol:
as §1

Test [3] has as its system MCF7. Description: Effect on [3H]thymidine incorporation into MCF-7 human breast cancer cells at 1x10E-6M. Type of test: functional. The gist of the method:
(§2)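 Cells were seeded at ~2 × 10⁴ per well, treated from the next day in 0.1% DMSO, with DMSO controls. MCF-7 cells were held in charcoal-stripped NCS for 2 weeks, treated for 5 days and re-dosed on day 4. MDA-MB 231 cells were grown in McCoy 5a/10% NCS and treated for 2 days. At the end, 1 µCi [³H]thymidine per well was added for 2 h. Result is % T/C, mean of three experiments × six dishes.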
(Uptake of a labelled nucleoside into DNA is a usual measure of proliferation.)

In test [4] the test system is MDA-MB-231. The test is described as follows: Effect on [3H]-thymidine incorporation into MDA-MB 231 human breast cancer cells at 1x10E-6M. Type of test: functional. The gist of the method: as §2
Test [5] concerns the target T1, Androgen Receptor (Bos taurus). Description: Relative binding affinity(RBA) for 50% displacement of [3H]mibolerone from Androgen receptor compared to testorone. A digest of the protocol: as §1
The test system of test [6] is MDA-MB-231. Description: Effect on [3H]thymidine incorporation into MDA-MB 231 human breast cancer cells at 1x10E-5 M. Type of test: functional. The gist of the method: as §2
In test [7] the test system is MCF7. The test is described as follows: Effect on hormone-dependent MCF-7 human breast cancer cell proliferation at 1x10E-6M. Type of test: functional. The gist of the method: (§3)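 Cells were plated at about 2 × 10⁴ per well in six-well dishes. MCF-7 cells were grown in modified improved MEM with 5% NCS, switched to charcoal-treated NCS two weeks before the test, and exposed for 5 days with a re-dose on day 4. MDA-MB 231 cells were grown in McCoy 5a with 10% NCS and exposed for 2 days. Compounds were given 1 day after plating in 0.1% DMSO, with DMSO-matched controls. Read-out was cell number as % T/C, mean of three experiments with six dishes.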

The test system of test [8] is MDA-MB-231. The test is described as follows: Cytostatic effect on hormone-independent MDA-MB 231 human breast cancer cell proliferation at5x10E-6M. The format is functional. The gist of the method: as §3
Test [9] has as its system MCF7. Description: Effect on [3H]-thymidine incorporation into MCF-7 human breast cancer cells at 1x10E-5 M. The format is functional. The gist of the method: as §2
Test [10] concerns MDA-MB-231. Description: Effect on [3H]thymidine incorporation into MDA-MB 231 human breast cancer cells at 5x10E-6M. The format is functional. The gist of the method:
as §2

Test [11] deals with MCF7. Description: Effect on hormone-dependent MCF-7 human breast cancer cell proliferation at 1x10E-5 M. The format is functional. A digest of the protocol:
as §3

Molecule `CC(=O)Oc1ccc2c(c1)CCn1c-2cc2cc(OC(C)=O)ccc21` showed a relative binding affinity (RBA) in test [1] below 0.01. Moreover, the RBA is 2 in test [2] and below 0.01 in the test filed under Bos taurus.
Turning to `CCc1cc2cc(OC(C)=O)ccc2c2cc3ccc(OC(C)=O)cc3n12`, the T/C (in general, the result in the treated group divided by that in the control group, in per cent) in the test on MCF7 [3] was determined as 70%; with MDA-MB-231 [4], 80%; in the test on MDA-MB-231 [6], 3%; in the test with MCF7 [7], 75%; in the test with MDA-MB-231 [8], 8%; with MCF7 [9], 3%. Besides, the T/C in the test on MDA-MB-231 [10] is recorded as 7%; in the test on MCF7 [11], 5%. The results for the RBA (in test [2]; in test [5]; in the test filed under Bos taurus) were 1.5, 0.01 and below 0.01, respectively.
